Compound activity: PubChem, The Scripps Research Institute Molecular Screening Center
OX1R antag-1: antagonists of human orexin 1 receptor (OX1R). O43613. OX1R-expressing cells, FRET antagonist read-out. inhibition, % at 6.6 µM. 1.8% of 330,000 active; in the data active = inhibition mostly above about 38%, no sharp cut-off; inactive = mostly below about 40%;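 note: 0% = agonist challenge alone and 100% = reference antagonist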
TAAR1 ag: human TAAR1 agonism; activation, % at 3 µM; 0.99% of 360,000 active; AID 624467; CHO RD-HGA16 TAAR1, Fluo-8 calcium fluorescence; vehicle wells 0%, saturating PEA agonist 100%;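 active = activation above the mean activation of all test compounds in the run plus 3 SD, cut at about 38% in these data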
Target sequence (Q96RJ0 whole entry, looked up): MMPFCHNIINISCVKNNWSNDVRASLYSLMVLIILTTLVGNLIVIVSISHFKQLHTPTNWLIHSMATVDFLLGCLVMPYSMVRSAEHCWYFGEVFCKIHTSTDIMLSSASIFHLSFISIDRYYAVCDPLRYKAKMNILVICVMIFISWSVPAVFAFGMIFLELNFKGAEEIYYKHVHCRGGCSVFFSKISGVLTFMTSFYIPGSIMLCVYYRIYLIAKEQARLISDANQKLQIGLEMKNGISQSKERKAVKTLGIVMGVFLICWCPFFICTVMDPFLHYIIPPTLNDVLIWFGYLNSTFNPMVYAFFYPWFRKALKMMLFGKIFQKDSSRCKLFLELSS
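Benchmarks: low control DMSO, high control PEA (EC100); System: CHO RD-HGA16 cells carrying human TAAR1 plus Gα16; Detection: Fluo-8 fluorescence, 5 s baseline then 140 s kinetic read; Schedule: 17-24 h plating, Fluo-8 75 min 37 °C, 30 min RT; Read-out basis: % activation from peak over basal fluorescence ratio, DMSO-to-PEA scaled.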
TAAR1 antagonist: human TAAR1 antagonism. 1.5% of 360,000 active. Q96RJ0. inhibition, % at 3 µM. AID 624466. CHO RD-HGA16 TAAR1, Fluo-8 calcium fluorescence, antagonist;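 active = inhibition above a per-plate cutoff, the mean inhibition of test compounds on that plate plus 3 SD, cut at about 49% in these data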;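 note: 0% = DMSO plus EC80 beta-PEA response and 100% = DMSO alone without agonist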
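Assay system: CHO-derived RD-HGA16 cells stably expressing human TAAR1 plus Gα16. Timing: 140 s kinetic read after compound, 140 s after agonist. Technique: kinetic Fluo-8 calcium fluorescence measurement. Measure: % inhibition of agonist calcium response.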
OX1R antag-2: blocks the human orexin 1 receptor | CHO/OX1R cells, Fluo-8 calcium fluorescence, orexin A | 0.43% of 330,000 active | O43613 | inhibition, % at 5 µM;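 active = inhibition above its plate's threshold, mean inhibition of all tested compounds on the plate plus 3 SD, cut at about 37% in these data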;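 note: 0% = orexin A challenge wells and 100% = SB-334867-A antagonist wells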
GPR7 antag: human neuropeptides B/W receptor 1 antagonism. AID 1861. GPR7-expressing cells, fluorescence antagonist assay. P48145. 1.1% of 290,000 active. inhibition, % at 4.4 µM; in the data active = inhibition above about 16%, passing the limit was not always enough;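 note: cells stimulated with the agonist NPW; 0% = agonist with vehicle and 100% = vehicle without agonist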
Target sequence (P48145 whole entry, looked up): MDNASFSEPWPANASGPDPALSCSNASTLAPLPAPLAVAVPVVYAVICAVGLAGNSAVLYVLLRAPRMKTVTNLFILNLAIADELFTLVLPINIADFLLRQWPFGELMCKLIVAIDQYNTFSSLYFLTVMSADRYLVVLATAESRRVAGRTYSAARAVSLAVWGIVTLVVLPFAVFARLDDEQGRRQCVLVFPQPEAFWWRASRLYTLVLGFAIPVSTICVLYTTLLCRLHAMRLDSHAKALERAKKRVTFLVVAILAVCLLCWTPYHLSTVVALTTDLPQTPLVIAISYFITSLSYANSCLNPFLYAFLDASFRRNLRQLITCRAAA
CHO parental Ca: signal in parental CHO cells, OX1R antagonist counter-screen; parental CHO-K1, ATP-induced calcium, Fluo-8 fluorescence; inhibition, % at 5.6 µM; 0.63% of 330,000 active; AID 463079;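 active = inhibition above that plate's mean sample inhibition plus 3 SD, cut at about 26% in these data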;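 note: 0% = ATP-challenged DMSO wells and 100% = DMSO wells without ATP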
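Test system: parental CHO cells; detection: calcium-sensitive Fluo-8 fluorescence; evaluation: percent inhibition of calcium signal; also added: ATP as calcium-mobilizing challenge; repeats: one well per compound; control set: ATP-challenged DMSO wells low, unchallenged DMSO wells high; compound: single nominal dose of 5.6 µM per compound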
TAAR1 nonsel count: nonselective antagonism, TAAR1 counter-screen; shares compounds with TAAR1 antagonist; counterscreen cell line, calcium fluorescence, antagonist mode; inhibition, % at 3 µM; 77% of 2,400 active; in the data active = inhibition above about 22%;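 note: CHO-Ga16 host cells stimulated with ATP at an EC80 level; 0% = agonist EC80 plus vehicle and 100% = vehicle without agonist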
TAAR1 ant conf: human TAAR1 antagonism, confirmed | shares compounds with TAAR1 antagonist | TAAR1-expressing cells, fluorescence antagonist read-out | inhibition, % at 3 µM | 40% of 2,400 active; in the data active = inhibition above about 49%;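 note: CHO-Ga16 host cells challenged with agonist PEA near its EC80; 0% = agonist at EC80 plus vehicle and 100% = vehicle with no agonist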
Ga16 nonsel ag: counter-screen for TAAR1 antagonists: nonselective Ga16 agonists; Ga16-expressing cells, calcium fluorescence, agonist counterscreen; shares compounds with TAAR1 antagonist; 18% of 2,400 active; activation, % at 3 µM; in the data active = activation above about 12%;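 note: 0% = vehicle wells and 100% = saturating stimulus response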
TAAR1 ag counter: activates human TAAR1 in antagonist counter-screen; AID 651955; activation, % at 3 µM; 2% of 2,400 active; shares compounds with TAAR1 antagonist; hTAAR1 cell line, fluorescence activation, agonist mode; in the data active = activation above about 37%;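 note: CHO cells stably expressing TAAR1 with calcium dye readout; 0% = DMSO vehicle and 100% = full agonist response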
An asterisk follows results filed as active; x = no result shown. Most compounds without a hit are left out; they make up all but 4.6% or so of the library.

SMILES	OX1R antag-1	TAAR1 ag	TAAR1 antagonist	OX1R antag-2	GPR7 antag	CHO parental Ca	TAAR1 nonsel count	TAAR1 ant conf	Ga16 nonsel ag	TAAR1 ag counter
Cc1ccc(NC(=O)CN(C)C(=O)c2cc(-c3cccs3)nn2-c2ccccc2)cc1	4.3	4.8	54.5*	-14.3	x	-30.1	22.3*	39.1	6.3	4.9
CCOC(=O)c1[nH]c(C)c(CN(CCc2ccccc2)S(C)(=O)=O)c1C	16.1	0.1	-3.7	-12.9	-2.2	-15.9	x	x	x	x
COc1ccc(CCNC(=O)C(=O)NCC2CCCN2S(=O)(=O)c2cc(C)ccc2C)cc1 (configuration not stated)	11.7	16.7	72.8*	-30.2	x	-24.6	27.9*	53.3*	11.1	12.8
COc1ccc(CCNC(=O)C(=O)NCC2CCCN2S(=O)(=O)c2ccccc2)cc1 (configuration not stated)	21.9	14.2	65.0*	4.9	x	-21.6	27.4*	49.8*	10.5	18.1
CCc1ccc(NC(=O)c2cnc(N3CCN(c4ccccn4)CC3)c3ccccc23)cc1	46.4	17.0	68.2*	11.3	-24.6	-4.8	36.8*	55.2*	11.9*	9.5
Cc1c(-c2ccccc2)nc2ccccc2c1C(=O)OCC(=O)Nc1ncc(C(F)(F)F)cc1Cl	6.2	5.0	53.4*	-18.3	-9.2	-25.4	14.3	27.7	4.6	9.6
C=CC[C@@H](CC(=O)N(CCO)Cc1ccccc1)C(=O)N[C@H](COC(=O)[C@@H](CC=C)Cc1ccc(F)cc1)Cc1ccccc1	4.7	11.3	75.5*	28.8	x	-8.8	27.2*	47.7	7.4	7.3
O=C(c1ccccn1)N(Cc1cccs1)C1(C(=O)NC2CCCCC2)CCCCC1	4.6	0.7	-38.6	-17.7	3.0	-19.1	x	x	x	x
COc1cccc(CNC[C@H]2O[C@@H](n3ccc(N)nc3=O)[C@H](O)[C@@H]2O)c1OCc1ccc(F)cc1Cl	x	1.8	-8.4	x	x	x	x	x	x	x
CN1CCN(C2=C(Cl)C(=O)c3ccccc3C2=O)CC1	x	3.5	17.5	x	x	x	x	x	x	x
O=C(C1CCN(S(=O)(=O)c2cccc3cccnc23)CC1)N1CCn2c1nc1ccccc12	12.4	9.0	59.5*	-26.8	-0.7	-2.0	28.1*	44.1	8.1	7.2
CC1=CN2C(c3cccc([N+](=O)[O-])c3)=NON(c3ccc(C)cn3)C2C=C1 (configuration not stated)	x	1.8	-14.4	x	x	x	x	x	x	x
O=C1NCC(c2ccccc2)C1C(=O)N/N=C/c1ccc(Cl)s1 (configuration not stated)	15.3	9.8	-3.7	5.3	2.5	-24.3	x	x	x	x
C=CCC[C@@H](Cc1ccc(F)cc1)C(=O)OC[C@H](C)NC(=O)[C@H](CC=C)CC(=O)N(CCO)Cc1ccccc1	13.9	15.1	71.4*	31.3	x	-8.3	27.0*	40.3	4.8	2.1
COc1ccc(CCN2C(=O)c3cccc4c(C(=O)N5CCCCC5)ccc(c34)C2=O)cc1OC	14.5	20.6	61.3*	-23.0	-2.6	-19.4	36.5*	60.7*	12.4*	13.2
O=C(CNC(=O)c1nc[nH]c1C(=O)NCc1ccccc1)OCc1ccccc1	37.3	16.0	66.5*	-19.0	-5.9	-17.8	37.2*	56.5*	5.5	7.0
CCN(c1ccccc1)S(=O)(=O)c1ccc(OC)c(NC(=O)C2CCC2)c1	2.1	0.1	-17.2	-9.4	x	-15.8	x	x	x	x
C#CCOCCOCCOCCNc1nc(N2CCOCC2)nc(N2CCN(C(=O)[C@H](C)n3cc(CCC(=O)O)nn3)CC2)n1	x	11.8	107.1*	x	x	x	5.8	2.2	3.7	5.8
O=C(N/C(=C\c1ccc([N+](=O)[O-])cc1)C(=O)N1CCOCC1)c1ccccc1	21.5	6.4	-8.4	-10.0	-15.2	-19.1	x	x	x	x
C#CCOCCOCCOCCNc1nc(N2CCN(C(=O)[C@H](CCCN=C(N)N)n3cc(C(N)[C@@H](C)CC)nn3)CC2)nc(N2CCN(C(=O)[C@H](CCCCN)n3cc([C@@H](N)[C@H](C)CC)nn3)CC2)n1 (some centres not stated)	-0.1	11.7	108.5*	-0.2	x	1.5	6.1	10.0	8.9	0.6
Cc1cc(Nc2cc(F)c(F)c(F)c2)cc(=O)n1-c1cc(F)c(F)c(F)c1	x	1.5	-12.6	x	x	x	x	x	x	x
CCOCc1c(C(=O)NC2=Nc3ccccc3NC(CC)=C2C(=O)OCC)oc2ccccc12	39.5*	13.0	60.9*	-5.5	1.9	-21.4	29.7*	55.4*	4.4	2.0
COc1ccc(-c2cc(C(=O)N(C)CC(=O)Nc3cccc(F)c3)c3ccccc3n2)cc1	37.7	8.0	81.9*	-13.1	x	-1.3	41.3*	60.9*	10.2	6.3
CN(c1ccccc1)S(=O)(=O)c1cccc(NC(=O)c2nn(C)c(=O)c3ccccc23)c1	5.7	9.7	59.3*	-3.1	x	-7.0	25.3*	41.3	6.4	5.5
Cc1cccc(NC(=O)CSc2nc3ccccc3c(=O)n2C)c1C	x	6.3	19.9	x	x	x	x	x	x	x
SMILES	OX1R antag-1	TAAR1 ag	TAAR1 antagonist	OX1R antag-2	GPR7 antag	CHO parental Ca	TAAR1 nonsel count	TAAR1 ant conf	Ga16 nonsel ag	TAAR1 ag counter
O=C(NCCc1ccccc1)c1nc(CS(=O)(=O)c2ccc(Cl)cc2)no1	-0.1	4.7	7.1	-22.8	7.5	-20.0	x	x	x	x
C=CC[C@@H](CC(=O)NCCO)C(=O)NC[C@H](OC(=O)[C@@H](CC=C)Cc1ccc(F)cc1)c1ccccc1	32.8	30.7	78.0*	-1.0	x	-12.1	31.5*	63.3*	12.7*	15.3
O=S(=O)(c1ccc(Cl)cc1)n1cccn1	13.9	1.6	-18.8	10.1	5.0	11.6	x	x	x	x
C/C(=N\NC(=O)Cc1ccc(Cl)c(Cl)c1)c1cccnc1	x	0.6	-16.5	x	2.1	x	x	x	x	x
CC1=C(C(=O)N2CCOCC2)CC(CC(=O)NCC2CCCCC2)C(=O)N1Cc1ccc(C(C)(C)C)cc1 (configuration not stated)	x	2.0	-9.5	x	x	x	x	x	x	x
Clc1ccc2nc(CN3CCCc4ccccc43)cn2c1	23.4	6.9	6.1	-37.6	1.8	-27.8	x	x	x	x
O=C(Nc1cccc(Cl)c1)NN(c1ccccc1)C1CCS(=O)(=O)C1 (configuration not stated)	x	7.0	17.5	x	x	x	x	x	x	x
COc1cccc2oc3cc(C#CC4(O)CCCCC4)ccc3c(=O)c12	46.9	22.1	56.7*	5.4	-6.6	-27.6	21.6*	31.9	7.5	16.8
COc1ccc2c(c1)[nH]c1c(=O)n(/N=C/C3C(C)C=C(C)CC3C)c(=O)[nH]c12 (configuration not stated)	24.4	17.4	62.2*	-12.6	-18.6	-0.1	21.0	41.1	6.9	8.8
